Assay [1] has as its target Serine/threonine-protein kinase BRSK1 (Homo sapiens) (UniProt Q8TDC3). The assay is described as follows: Inhibition of recombinant BRSK1 (unknown origin) assessed as residual activity using [gamma-33P]ATP as substrate at 1 uM. The method in brief: (§1)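 Recombinant kinase panel screened at 1 µM in duplicate. Reactions started with [γ-33P]ATP (800 cpm/pmol) at 5, 20 or 50 µM, chosen to sit at or below each enzyme's ATP Km. Stopped with phosphoric acid and spotted onto P81 filters. Result given as residual kinase activity.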

Assay [2] concerns the target Serine/threonine-protein kinase 26 (Homo sapiens) (UniProt Q9P289). The assay is described as follows: Inhibition of recombinant MST4 (unknown origin) assessed as residual activity using [gamma-33P]ATP as substrate at 1 uM. The method in brief: (§2)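 Selectivity panel run under previously published conditions. Screened at 1 μM in duplicate. Reactions started with [γ-33P]ATP (800 cpm/pmol) at 5, 20 or 50 μM, chosen to be at or below each enzyme's ATP Km. Stopped with phosphoric acid, spotted onto P81 filters. Result expressed as residual kinase activity.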

Assay [3] has as its target Serine/threonine-protein kinase TAO1 (Homo sapiens) (UniProt Q7L7X3). The assay is described as follows: Inhibition of recombinant TAO1 (unknown origin) assessed as residual activity using [gamma-33P]ATP as substrate at 1 uM. The method in brief: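 Kinase panel screen with each compound at 1 µM, in duplicate. Reactions were started with [γ-33P]ATP (800 cpm/pmol) at 5, 20 or 50 µM, chosen per enzyme to be at or below its ATP Km. Reactions were stopped with phosphoric acid and spotted onto P81 filters. Results are given as residual kinase activity.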

Assay [4] concerns the target Serine/threonine-protein kinase PAK 4 (Homo sapiens) (UniProt O96013). The assay is described as follows: Inhibition of recombinant PAK4 (unknown origin) assessed as residual activity using [gamma-33P]ATP as substrate at 1 uM. The method in brief:
as §2

Assay [5] addresses Dual specificity tyrosine-phosphorylation-regulated kinase 1A (Homo sapiens) (UniProt Q13627). The assay is described as follows: Inhibition of recombinant DYRK1A (unknown origin) assessed as residual activity using [gamma-33P]ATP as substrate at 1 uM. The procedure, abridged:
as §1

The target in assay [6] is MAP kinase-activated protein kinase 3 (Homo sapiens) (UniProt Q16644). The assay is described as follows: Inhibition of recombinant MAPKAPK3 (unknown origin) assessed as residual activity using [gamma-33P]ATP as substrate at 1 uM. The procedure, abridged:
as §2

The target of assay [7] is Insulin receptor (Homo sapiens) (UniProt P06213). The assay is described as follows: Inhibition of recombinant IR (unknown origin) assessed as residual activity using [gamma-33P]ATP as substrate at 1 uM. The procedure, abridged: as §1
Insulin receptor (Homo sapiens), sequence (P06213 28-758 limits assumed): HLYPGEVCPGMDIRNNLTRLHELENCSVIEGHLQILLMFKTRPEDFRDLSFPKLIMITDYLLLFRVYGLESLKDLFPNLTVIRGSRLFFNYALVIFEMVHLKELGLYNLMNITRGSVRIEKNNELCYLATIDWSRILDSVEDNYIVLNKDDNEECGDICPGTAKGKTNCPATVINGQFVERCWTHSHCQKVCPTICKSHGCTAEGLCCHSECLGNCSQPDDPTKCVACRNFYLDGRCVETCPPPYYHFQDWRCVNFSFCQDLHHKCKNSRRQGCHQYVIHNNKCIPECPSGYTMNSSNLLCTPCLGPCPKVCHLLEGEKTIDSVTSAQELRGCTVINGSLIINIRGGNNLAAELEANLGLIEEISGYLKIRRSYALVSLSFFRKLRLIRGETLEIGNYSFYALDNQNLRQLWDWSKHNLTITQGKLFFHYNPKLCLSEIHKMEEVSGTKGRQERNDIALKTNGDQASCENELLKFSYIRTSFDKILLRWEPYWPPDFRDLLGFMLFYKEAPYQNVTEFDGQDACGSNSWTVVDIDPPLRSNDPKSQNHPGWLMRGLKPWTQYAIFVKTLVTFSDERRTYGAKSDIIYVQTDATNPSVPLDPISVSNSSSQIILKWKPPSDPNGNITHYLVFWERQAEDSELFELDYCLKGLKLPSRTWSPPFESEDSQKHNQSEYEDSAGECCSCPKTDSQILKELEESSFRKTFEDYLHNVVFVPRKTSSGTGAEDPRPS
Insulin receptor (Homo sapiens), sequence (P06213 763-1382 limits assumed): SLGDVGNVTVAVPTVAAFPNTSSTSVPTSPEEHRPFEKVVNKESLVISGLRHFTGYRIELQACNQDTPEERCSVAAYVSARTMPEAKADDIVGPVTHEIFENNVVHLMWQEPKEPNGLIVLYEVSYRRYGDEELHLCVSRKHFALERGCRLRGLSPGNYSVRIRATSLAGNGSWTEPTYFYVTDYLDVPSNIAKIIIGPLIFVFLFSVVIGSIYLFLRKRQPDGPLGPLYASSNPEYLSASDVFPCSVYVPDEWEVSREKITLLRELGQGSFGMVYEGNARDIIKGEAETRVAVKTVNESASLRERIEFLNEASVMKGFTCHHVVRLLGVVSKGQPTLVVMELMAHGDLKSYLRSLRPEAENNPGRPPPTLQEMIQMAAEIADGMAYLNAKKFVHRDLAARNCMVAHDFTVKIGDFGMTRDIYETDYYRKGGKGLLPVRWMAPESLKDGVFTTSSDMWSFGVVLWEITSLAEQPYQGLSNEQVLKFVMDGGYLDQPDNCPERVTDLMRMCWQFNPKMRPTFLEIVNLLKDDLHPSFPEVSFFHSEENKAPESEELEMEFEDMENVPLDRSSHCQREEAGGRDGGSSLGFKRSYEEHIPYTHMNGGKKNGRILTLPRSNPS
The target in assay [8] is Serine/threonine-protein kinase STK11 (Homo sapiens) (UniProt Q15831). The assay is described as follows: Inhibition of recombinant LKB1 (unknown origin) assessed as residual activity using [gamma-33P]ATP as substrate at 1 uM. The procedure, abridged:
as §2

Assay [9] addresses Protein-tyrosine kinase 6 (Homo sapiens) (UniProt Q13882). The assay is described as follows: Inhibition of recombinant BRK (unknown origin) assessed as residual activity using [gamma-33P]ATP as substrate at 1 uM. The method in brief:
as §1

The target of assay [10] is Homeodomain-interacting protein kinase 2 (Homo sapiens) (UniProt Q9H2X6). The assay is described as follows: Inhibition of recombinant HIPK2 (unknown origin) assessed as residual activity using [gamma-33P]ATP as substrate at 1 uM. The procedure, abridged:
as §1

Assay [11] addresses Serine/threonine-protein kinase pim-2 (Homo sapiens) (UniProt Q9P1W9). The assay is described as follows: Inhibition of recombinant PIM2 (unknown origin) assessed as residual activity using [gamma-33P]ATP as substrate at 1 uM. The method in brief: as §2
Assay [12] deals with Cyclin-dependent kinase 2/cyclin E1 (Homo sapiens) (UniProt P24864+P24941). The assay is described as follows: Ratio of roscovitine IC50 to compound IC50 for recombinant CDK2/cyclin E (unknown origin). In kind it is protein-complex assay.
The target in assay [13] is Cyclin-dependent kinase 1/cyclin B1 (Homo sapiens) (UniProt P06493+P14635). The assay is described as follows: Ratio of roscovitine IC50 to compound IC50 for recombinant CDK1/cyclin B (unknown origin). In kind it is protein-complex assay.
The target in assay [14] is Dual specificity mitogen-activated protein kinase kinase 2 (Homo sapiens) (UniProt P36507). The assay is described as follows: Inhibition of recombinant MKK2 (unknown origin) assessed as residual activity using [gamma-33P]ATP as substrate at 1 uM. The method in brief:
as §2

For assay [15], the target named is Serine/threonine-protein kinase D1 (Homo sapiens) (UniProt Q15139). The assay is described as follows: Inhibition of recombinant PKD1 (unknown origin) assessed as residual activity using [gamma-33P]ATP as substrate at 1 uM. The method in brief:
as §2

For a further assay, the species on record is Homo sapiens. The assay is described as follows: Inhibition of recombinant PKA (unknown origin) assessed as residual activity using [gamma-33P]ATP as substrate at 1 uM. The procedure, abridged: as §2
In assay [16] the target is Protein kinase C alpha type (Homo sapiens) (UniProt P17252). The assay is described as follows: Inhibition of recombinant PKCalpha (unknown origin) assessed as residual activity using [gamma-33P]ATP as substrate at 1 uM. The procedure, abridged: as §2
In assay [17] the target is Tyrosine-protein kinase CSK (Homo sapiens) (UniProt P41240). The assay is described as follows: Inhibition of recombinant CSK (unknown origin) assessed as residual activity using [gamma-33P]ATP as substrate at 1 uM. The method in brief:
as §1

For assay [18], the system named is MCF7. The assay is described as follows: Cell cycle arrest in human MCF7 cells assessed as accumulation of cells in G2+M phase at 100 uM after 24 hrs by propidium iodide staining based flow cytometry relative to untreated control. The class given is functional. The procedure, abridged:
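Flow cytometry on MCF7 cells given 100 µM for 24 h. About one million cells fixed in 90% methanol and rehydrated. DNA stained with propidium iodide, read at 488/575 nm (ex/em). The value is the G2+M fraction of treated cells divided by the G2+M fraction of untreated control cells.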
In general terms: In flow cytometry, cells or beads pass a laser one at a time.

The subject of assay [19] is MCF7. The assay is described as follows: Ratio of roscovitine IC50 to compound IC50 for human MCF7 cells after 72 hrs by calcien AM dye based fluorescence analysis. In kind it is functional.
Assay [20] concerns the target Dual specificity mitogen-activated protein kinase kinase 6 (Homo sapiens) (UniProt P52564). The assay is described as follows: Inhibition of recombinant MKK6 (unknown origin) assessed as residual activity using [gamma-33P]ATP as substrate at 1 uM. The procedure, abridged:
as §2

Assay [21] addresses Ephrin type-B receptor 1 (Homo sapiens) (UniProt P54762). The assay is described as follows: Inhibition of recombinant EPH-B1 (unknown origin) assessed as residual activity using [gamma-33P]ATP as substrate at 1 uM. The procedure, abridged:
as §1

Assay [22] concerns the target Mitogen-activated protein kinase 10 (Homo sapiens) (UniProt P53779). The assay is described as follows: Inhibition of recombinant JNK3 (unknown origin) assessed as residual activity using [gamma-33P]ATP as substrate at 1 uM. The method in brief: as §2

The structures appear in SMILES notation. Bounds are passed on as bounds.

Serine/threonine-protein kinase BRSK1 (Homo sapiens), sequence (Q8TDC3 whole entry): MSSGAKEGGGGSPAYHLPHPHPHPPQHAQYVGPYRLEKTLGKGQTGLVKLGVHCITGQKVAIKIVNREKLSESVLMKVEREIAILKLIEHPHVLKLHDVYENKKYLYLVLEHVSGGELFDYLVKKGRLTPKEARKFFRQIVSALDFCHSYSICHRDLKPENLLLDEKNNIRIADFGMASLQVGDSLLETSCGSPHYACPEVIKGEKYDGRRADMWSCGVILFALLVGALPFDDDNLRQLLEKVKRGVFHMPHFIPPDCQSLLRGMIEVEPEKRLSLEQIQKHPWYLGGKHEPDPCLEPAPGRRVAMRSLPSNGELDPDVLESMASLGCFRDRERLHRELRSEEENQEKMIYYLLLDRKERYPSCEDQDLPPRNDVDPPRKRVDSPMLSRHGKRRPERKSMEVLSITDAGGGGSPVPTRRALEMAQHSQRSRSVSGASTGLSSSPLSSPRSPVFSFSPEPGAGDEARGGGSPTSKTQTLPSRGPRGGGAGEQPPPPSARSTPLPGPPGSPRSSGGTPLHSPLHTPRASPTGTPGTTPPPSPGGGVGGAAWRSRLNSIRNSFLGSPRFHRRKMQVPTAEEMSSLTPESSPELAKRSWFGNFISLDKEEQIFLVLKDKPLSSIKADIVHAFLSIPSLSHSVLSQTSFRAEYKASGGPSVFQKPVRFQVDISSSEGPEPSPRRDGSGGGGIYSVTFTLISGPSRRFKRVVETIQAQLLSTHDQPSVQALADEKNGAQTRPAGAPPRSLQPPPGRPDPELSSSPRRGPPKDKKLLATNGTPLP
Serine/threonine-protein kinase PAK 4 (Homo sapiens), sequence (O96013 whole entry, looked up): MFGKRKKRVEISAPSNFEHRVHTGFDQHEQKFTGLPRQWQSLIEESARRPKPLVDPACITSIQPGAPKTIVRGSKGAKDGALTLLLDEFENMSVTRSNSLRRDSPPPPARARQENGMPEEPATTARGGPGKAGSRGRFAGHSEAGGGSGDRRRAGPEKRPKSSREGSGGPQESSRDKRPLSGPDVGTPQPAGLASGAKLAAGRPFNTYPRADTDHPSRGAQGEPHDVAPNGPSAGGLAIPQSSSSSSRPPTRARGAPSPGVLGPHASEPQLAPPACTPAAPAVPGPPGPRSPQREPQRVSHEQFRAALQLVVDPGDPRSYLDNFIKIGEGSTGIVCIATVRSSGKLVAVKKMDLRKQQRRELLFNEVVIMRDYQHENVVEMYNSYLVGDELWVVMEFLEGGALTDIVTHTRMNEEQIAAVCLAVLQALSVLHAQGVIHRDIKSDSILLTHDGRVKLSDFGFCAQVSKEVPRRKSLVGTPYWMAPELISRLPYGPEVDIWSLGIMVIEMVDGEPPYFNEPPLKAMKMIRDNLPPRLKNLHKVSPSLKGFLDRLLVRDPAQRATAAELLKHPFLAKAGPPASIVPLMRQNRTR
Serine/threonine-protein kinase pim-2 (Homo sapiens), sequence (Q9P1W9 whole entry, looked up): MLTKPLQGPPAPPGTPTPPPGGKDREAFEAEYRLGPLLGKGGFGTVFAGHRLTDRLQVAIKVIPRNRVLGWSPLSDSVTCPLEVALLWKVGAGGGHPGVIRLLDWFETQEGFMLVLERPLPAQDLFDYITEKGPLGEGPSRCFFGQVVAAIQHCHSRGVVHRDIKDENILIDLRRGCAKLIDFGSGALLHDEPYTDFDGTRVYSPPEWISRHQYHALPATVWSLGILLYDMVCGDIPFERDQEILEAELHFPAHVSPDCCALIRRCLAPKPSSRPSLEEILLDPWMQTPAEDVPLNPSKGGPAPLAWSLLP
Tyrosine-protein kinase CSK (Homo sapiens), sequence (P41240 2-450 limits assumed): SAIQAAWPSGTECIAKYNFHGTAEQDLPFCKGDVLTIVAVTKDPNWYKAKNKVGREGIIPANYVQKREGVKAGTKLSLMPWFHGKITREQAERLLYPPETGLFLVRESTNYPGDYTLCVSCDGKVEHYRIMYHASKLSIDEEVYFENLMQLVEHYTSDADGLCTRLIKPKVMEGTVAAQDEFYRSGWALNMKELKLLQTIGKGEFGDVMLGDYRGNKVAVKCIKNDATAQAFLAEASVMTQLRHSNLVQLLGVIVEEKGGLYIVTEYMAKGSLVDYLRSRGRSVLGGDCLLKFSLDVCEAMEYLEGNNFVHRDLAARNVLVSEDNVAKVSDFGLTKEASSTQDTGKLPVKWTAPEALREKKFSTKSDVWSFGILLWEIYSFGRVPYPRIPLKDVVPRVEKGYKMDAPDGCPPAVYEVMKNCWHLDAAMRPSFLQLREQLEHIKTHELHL
Serine/threonine-protein kinase 26 (Homo sapiens), sequence (Q9P289 2-416 limits assumed): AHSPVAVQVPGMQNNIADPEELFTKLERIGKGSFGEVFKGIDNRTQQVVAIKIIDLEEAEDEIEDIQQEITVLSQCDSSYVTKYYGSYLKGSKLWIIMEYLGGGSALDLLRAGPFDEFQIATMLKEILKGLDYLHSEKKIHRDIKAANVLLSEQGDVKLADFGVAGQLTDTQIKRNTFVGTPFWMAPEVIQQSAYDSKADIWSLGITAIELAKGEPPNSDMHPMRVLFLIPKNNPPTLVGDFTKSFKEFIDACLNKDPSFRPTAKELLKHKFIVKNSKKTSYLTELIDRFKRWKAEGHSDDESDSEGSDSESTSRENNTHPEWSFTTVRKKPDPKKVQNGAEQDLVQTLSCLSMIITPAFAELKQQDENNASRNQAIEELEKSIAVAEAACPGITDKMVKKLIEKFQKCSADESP
Ephrin type-B receptor 1 (Homo sapiens), sequence (P54762 whole entry): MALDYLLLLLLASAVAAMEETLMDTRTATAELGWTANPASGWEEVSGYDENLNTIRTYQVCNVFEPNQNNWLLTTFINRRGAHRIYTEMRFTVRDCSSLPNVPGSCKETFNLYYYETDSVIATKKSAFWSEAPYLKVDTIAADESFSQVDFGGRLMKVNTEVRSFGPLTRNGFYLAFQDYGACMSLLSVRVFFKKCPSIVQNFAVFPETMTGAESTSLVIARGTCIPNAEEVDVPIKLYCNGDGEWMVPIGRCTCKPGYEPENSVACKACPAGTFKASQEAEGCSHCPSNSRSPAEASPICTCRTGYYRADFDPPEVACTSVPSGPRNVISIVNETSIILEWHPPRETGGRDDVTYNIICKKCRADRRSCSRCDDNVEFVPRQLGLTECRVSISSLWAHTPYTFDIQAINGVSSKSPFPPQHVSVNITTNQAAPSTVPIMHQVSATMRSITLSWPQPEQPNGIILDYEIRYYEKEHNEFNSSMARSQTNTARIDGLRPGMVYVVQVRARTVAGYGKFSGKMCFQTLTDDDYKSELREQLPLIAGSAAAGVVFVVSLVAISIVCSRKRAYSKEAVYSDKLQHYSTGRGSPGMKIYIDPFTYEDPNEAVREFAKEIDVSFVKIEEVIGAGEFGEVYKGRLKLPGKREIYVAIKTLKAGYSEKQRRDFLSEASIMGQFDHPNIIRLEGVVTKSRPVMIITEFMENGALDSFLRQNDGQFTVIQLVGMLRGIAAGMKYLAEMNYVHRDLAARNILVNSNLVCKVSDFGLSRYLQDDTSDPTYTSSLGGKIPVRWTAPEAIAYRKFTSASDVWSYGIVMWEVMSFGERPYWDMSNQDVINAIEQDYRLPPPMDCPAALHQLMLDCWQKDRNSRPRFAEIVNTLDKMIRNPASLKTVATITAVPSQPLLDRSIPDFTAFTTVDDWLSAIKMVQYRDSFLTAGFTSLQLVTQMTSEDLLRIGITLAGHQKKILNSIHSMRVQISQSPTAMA

With `CC[C@@H](CO)Nc1nc(NC(=N)N)c2ncn(C(C)C)c2n1`, the Activity turned out to be 45% in [1]; 40% in assay [2]; 9% in assay [3]; 12% in assay [4]; 1% in [5]; 78% in assay [6]. Moreover, the Activity in [7] was 3%; in [8], 16%; in [9], 44%; in assay [10], 6%; in [11], 91%; in [14] it was 39%. Further, the Activity in assay [15] turned out to be 18%; in the assay filed under Homo sapiens it was 83%; in [16] it was 68%; in assay [17], 59%; in assay [20], 88%; in assay [21], 7%. The Activity in assay [22] is 80%. Further, the Ratio IC50 is 4.6 in assay [12], 2.7 in [13] and more than 10 in the assay with MCF7 [19]. In the assay on MCF7 [18], the Ratio turned out to be 1.6.

For the molecule `CC[C@H](CO)Nc1nc(NC(=N)N)c2ncn(C(C)C)c2n1`, the Activity is 44% in [1]; 42% in assay [2]; 9% in [3]; 15% in assay [4]; 1% in assay [5]; 80% in assay [6]. Moreover, the Activity in assay [7] was determined as 5%; in assay [8], 13%; in [9] it was 50%; in assay [10], 8%; in [11] it was 88%; in assay [14] it was 53%. Also, the Activity was 17% in assay [15]; 90% in the assay listed under Homo sapiens; 71% in assay [16]; 58% in assay [17]; 72% in [20]; 8% in assay [21]. For the same molecule, in assay [22], the Activity came to 96%. In the assay on MCF7 [18], the Ratio was found to be 1.8.

These data come from ChEMBL document CHEMBL2331324, “Synthesis and biological evaluation of guanidino analogues of roscovitine” (Eur J Med Chem, 2013).
